{
  "source": "PubChem BioAssay AID463079",
  "about": "(The Scripps Research Institute Molecular Screening Center, 2010)",
  "note": "Hit rate of the full screen: of about 330,000 compounds, about 2,000 (0.61%) were called active.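 Rule for the calls: active = inhibition above that plate's mean sample inhibition plus 3 SD (cut at about 26% in these data); inactive = the rest.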 The full list was thinned out, with actives kept by preference.",
  "data": [
    {"assay": "nonselective Gq signaling inhibition in CHO cells – cell-based, fluorescence, Fluo-8 calcium dye, counter-screen for OX1R antagonist project, primary screen (AID 463079);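 note: 0% = ATP-challenged DMSO wells and 100% = DMSO wells without ATP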", "settings": "parental CHO-K1, ATP-induced calcium, Fluo-8 fluorescence; at 5.6 µM; hits give high values", "outline": "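Assay system: untransfected parental CHO cell line. Also added: ATP agonist challenge. Dosing: one dose, 5.6 µM nominal. Measured by: Fluo-8 fluorescence. Read-out: % inhibition. Benchmarks: ATP wells versus no-ATP DMSO wells. Repeats: no replicates.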", "values": [
      {"compound": "CCOC(=O)Cn1c(=O)oc2cc(S(=O)(=O)N(C)Cc3ccco3)ccc21", "inhibition": "4.07% (inactive)"},
      {"compound": "CC[C@]12c3[nH]c4cc(CCC(=O)N(C)C)ccc4c3CCN1C(=O)[C@@H](CC(=O)NCCCN(C)C)C[C@@H]2C(=O)N1CCN(C(=O)c2ccco2)CC1", "inhibition": "-12.2% (inactive)"},
      {"compound": "CC(=O)c1c(C)[nH]c(C(=O)OCC(=O)Nc2c(C)cccc2C)c1C", "inhibition": "-7.2% (inactive)"},
      {"compound": "CCOC(=O)N1CCN(C(=O)CSc2nc(=O)n3cccc(C)c3n2)CC1", "inhibition": "-15.5% (inactive)"},
      {"compound": "Cc1oc2c(F)c(F)c(F)c(F)c2c1S(=O)(=O)Nc1cccc(C(F)(F)F)c1", "inhibition": "42.3% (active)"},
      {"compound": "CC(C)(C)CN1C(=O)C(=O)NC[C@H]1Cc1cccc2ccccc12", "inhibition": "-9.71% (inactive)"},
      {"compound": "Cc1ccc(N2CCN(S(=O)(=O)N(C)C)CC2)cc1Cl", "inhibition": "-18.3% (inactive)"},
      {"compound": "CCOC(=O)c1ccc(NC(=O)Cn2cnc3cc(C)c(C)cc32)cc1", "inhibition": "56.1% (active)"},
      {"compound": "C=CCC1(CC=C)CCCN1C(=O)c1cc(COc2ccc(-n3cncn3)cc2)on1", "inhibition": "66.2% (active)"},
      {"compound": "CC(=O)NCC(=O)NC1CCCc2c1cnn2-c1ccccc1F", "note": "(stereo not drawn)", "inhibition": "10.8% (inactive)"},
      {"compound": "O=C(NNC(=O)c1cnccc1C(F)(F)F)c1ccc(Cl)cc1", "inhibition": "-3% (inactive)"},
      {"compound": "C/C(=N\\NC(=O)CNC(=O)C(c1ccccc1)c1ccccc1)c1ccc(C)cc1", "inhibition": "30.7% (active)"},
      {"compound": "COc1ccc(-c2noc(CN(C)S(=O)(=O)c3ccc(C)cc3)n2)cc1", "inhibition": "38.9% (active)"},
      {"compound": "COc1ccc(C(=O)OCC(=O)c2cc(C)n(CC3CCCO3)c2C)cc1[N+](=O)[O-]", "note": "(stereo not drawn)", "inhibition": "-4.71% (inactive)"},
      {"compound": "CCCc1ccc(C(=O)COC(=O)CN2C(=O)NC3(CCCCC3C)C2=O)cc1", "note": "(stereo not drawn)", "inhibition": "-23.9% (inactive)"},
      {"compound": "CC(=O)c1c(C)n(-c2ccc(C)cc2)c2ccc(O)cc12", "inhibition": "81.6% (active)"},
      {"compound": "COc1ccc(C(=O)NC2CCCc3c2cnn3-c2cccc(C)c2C)c(OC)n1", "note": "(stereo not drawn)", "inhibition": "40.4% (active)"},
      {"compound": "CCCOc1ccc(Cc2c(O)nc(N)[nH]c2=O)cc1C", "inhibition": "-2.86% (inactive)"},
      {"compound": "CCOC(=O)CSc1nnc(CNc2ccc(F)cc2)o1", "inhibition": "7.59% (inactive)"},
      {"compound": "COCc1c(C(=O)OCC(=O)Nc2ccc(OC(F)F)cc2)oc2ccccc12", "inhibition": "-11.9% (inactive)"},
      {"compound": "CC(C)Sc1nnc([C@H](Cc2ccccc2)NC(=O)OC(C)(C)C)o1", "inhibition": "-15.8% (inactive)"},
      {"compound": "CCCCn1c(SCc2ncc(-c3ccccc3)o2)nc2cc(S(N)(=O)=O)ccc21", "inhibition": "36.6% (active)"},
      {"compound": "O=C(O)c1ccccc1CSc1nc2ccccc2s1", "inhibition": "-0.85% (inactive)"},
      {"compound": "Fc1ccc2[nH]c3c(N4CCSCC4)ncnc3c2c1", "inhibition": "58.3% (active)"},
      {"compound": "Cc1ccc(N(CC(=O)Nc2cc(C)cc(C)c2)S(=O)(=O)c2cccc3nonc23)cc1", "inhibition": "-11.6% (inactive)"},
      {"compound": "Cc1nn(C)cc1/C=C1\\CCC/C(=C\\c2cn(C)nc2C)C1=O", "inhibition": "1.91% (inactive)"},
      {"compound": "O=C(COC(=O)c1ncc(Cl)c(Cl)c1Cl)NCc1cccs1", "inhibition": "-15.5% (inactive)"},
      {"compound": "CCOC(=O)COn1c(=O)c(-c2ccc(OCC)cc2)[n+]([O-])c2ccccc21", "inhibition": "-6.3% (inactive)"},
      {"compound": "CCOC(=O)N1CCN(C(=O)C2CCN(c3ncnc4c3sc3cccc(F)c34)CC2)CC1", "inhibition": "37.1% (active)"},
      {"compound": "Cc1ccc(Cl)c(NC(=O)CN(C)CC(=O)Nc2ccc(F)c(F)c2F)c1Cl", "inhibition": "-2.12% (inactive)"},
      {"compound": "COC(=O)CNC(=O)c1ccc(OC2CCN(C(=O)C3CC3)CC2)cc1", "inhibition": "2.53% (inactive)"},
      {"compound": "CCOc1ccc(/C=N/NC(N)=S)cc1", "inhibition": "-2.97% (inactive)"},
      {"compound": "CCOC(=O)C(Sc1ncc(C#N)c(N)n1)C(C)C", "note": "(stereo not drawn)", "inhibition": "-2.34% (inactive)"},
      {"compound": "Cc1cc2oc(=O)cc(-c3ccccc3)c2c(C)c1-c1ccc(OC(F)(F)F)cc1", "inhibition": "-24% (inactive)"},
      {"compound": "NS(=O)(=O)c1ccc(CCNC(=O)c2ccc(Cl)cc2[N+](=O)[O-])cc1", "inhibition": "-1.67% (inactive)"},
      {"compound": "CNS(=O)(=O)c1ccc(C(=O)NCC(=O)NCCc2ccc3c(c2)OCCO3)cc1", "inhibition": "-17.8% (inactive)"},
      {"compound": "Cc1ccc(NC(=O)CSc2cccc3cccnc23)c(C)c1", "inhibition": "0.17% (inactive)"},
      {"compound": "CN(C)C(=O)CCc1ccc2c3c([nH]c2c1)[C@]1(CCc2ccccc2)[C@@H](C(=O)N2CCCCC2)C[C@H](CC(=O)NCCC2=CCCCC2)C(=O)N1CC3", "inhibition": "-31.7% (inactive)"},
      {"compound": "Cc1ccc(S(=O)(=O)Nc2ccc(F)c(S(=O)(=O)N3CCOCC3)c2)cc1", "inhibition": "-18.4% (inactive)"},
      {"compound": "CCOC(=O)N1CCN(C(=O)c2ccc(S(=O)(=O)Nc3cccc(C(F)(F)F)c3)cc2)CC1", "inhibition": "10.1% (inactive)"},
      {"compound": "Cc1nn(C(C)C(=O)N2CCOCC2)c(=O)c2nn(-c3ccccc3)c(C)c12", "note": "(stereo not drawn)", "inhibition": "-7.21% (inactive)"},
      {"compound": "CCc1ccccc1NC(=O)c1ccc2snnc2c1", "inhibition": "-1.87% (inactive)"},
      {"compound": "O=C(/C=C/c1ccc2c(c1)OCCO2)c1ccc(O)cc1", "inhibition": "3.62% (inactive)"},
      {"compound": "COc1ccc(C(=O)Nc2cc(C)ccc2NC(=O)COc2ccccc2)cc1", "inhibition": "-7.7% (inactive)"},
      {"compound": "CCC(=O)N1CCN(c2ccccc2NC(=O)COc2cccc(C)c2C)CC1", "inhibition": "-26.9% (inactive)"},
      {"compound": "CCOC(=O)N1CCC(=NNC(N)=O)CC1", "inhibition": "-14.6% (inactive)"},
      {"compound": "CN(CC(=O)Nc1cccc(F)c1)CC(=O)Nc1cccc([N+](=O)[O-])c1", "inhibition": "-2.05% (inactive)"},
      {"compound": "CCc1cccc(NC(=S)N(CCN(C)C)C2CCN(C(C)C)CC2)c1", "inhibition": "1.41% (inactive)"}
    ]}
  ]
}
